From article PMC11661456 (Science Advances, 2024)
“Also recorded” adds a separate entry of the source.

Columns and labels:
[1] = test system: A. baumannii; assay: Colistin E-test; format: cell-based
[2] = test system: K. pneumoniae; assay: Colistin E-test; format: cell-based; conditions: ATCC 43816 upon MCR-1 expression
[3] = test system: mcr-1–expressing A. baumannii; assay: Bacterial lysis assay, mcr-1-expressing A. baumannii; format: cell-based
Method in brief: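 mcr-1–bearing A. baumannii and its ΔbioC mutant washed three times in biotin-free PBS, then seeded at 2 × 10^8 CFU/ml into 2 ml PBS with or without colistin (8 μg/ml). PBS-only groups served as untreated controls. Positive control arms used a reference inhibitor (4 μg/ml) alone, colistin (8 μg/ml) alone, or both together.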

[4] = test system: mcr-1–harboring K. pneumoniae; assay: Bacterial lysis assay, mcr-1-harboring K. pneumoniae; format: cell-based; conditions: colistin 8 μg/ml; MCR-1-expressing K. pneumoniae ΔbioC (FYJ6186)
[5] = target: T1, AbBioC (Acinetobacter baumannii, UniProt A0A1E3M3A7); assay: Isothermal titration calorimetry of ligand binding to AbBioC; set-up: species or system A. baumannii; conditions: for binding stoichiometry (N): ITC, single binding site model, mean ± SD (n = 3)
T1 sequence (A0A1E3M3A7 1-249): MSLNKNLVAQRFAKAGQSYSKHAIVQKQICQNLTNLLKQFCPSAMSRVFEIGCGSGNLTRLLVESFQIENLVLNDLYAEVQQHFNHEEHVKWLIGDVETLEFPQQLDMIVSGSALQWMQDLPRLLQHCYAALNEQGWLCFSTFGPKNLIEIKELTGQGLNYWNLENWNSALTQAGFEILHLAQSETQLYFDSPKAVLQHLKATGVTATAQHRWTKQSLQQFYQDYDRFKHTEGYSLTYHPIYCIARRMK
Method in brief: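 His6-SUMO-tagged AbBioC, Ni-NTA purified. ITC at 25°C in 20 mM tris (pH 8.0), 300 mM NaCl. AbBioC (20 μM) in cell, titrated with SAM or test compound (200 μM) in 20 injections: 0.4 μl first, then 2.0 μl every 120 s. Data fitted to single-site model; N and Kd given as mean ± SD of three replicates.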

[6] = target: T2, AbBioC methyltransferase (Acinetobacter baumannii, UniProt A0A1E3M3A7); format: biochemical, A. baumannii
T2 sequence (A0A1E3M3A7 1-249): T1 sequence (A0A1E3M3A7 1-249)

[7] = test system: bioC-expressing bacterium; assay: Effect of free SIN on viability of bioC-expressing bacterium; format: cell-based; conditions: free (not nanoparticle-loaded) SIN
[8] = test system: BcBioC; conditions: in vitro; cited from earlier work

| Kd [5] | binding affinity of SIN compared with SAM (fold, Kd) ([5]; ITC Kd of SIN versus the physiological ligand SAM) | binding stoichiometry (N) [5] | Ki [6] | Compound | colistin MIC (E-test) ([1]; AB18PR065 + mcr-4.3, 0.2% glu M9) | colistin MIC (E-test) ([1]; ATCC 17978 + plasmid-borne mcr-1, LB) | colistin MIC (E-test) ([1]; ATCC 17978 without mcr-1, LB) | colistin MIC (E-test) [2] | bacterial lysis / viability ([3]; colistin 8 μg/ml alone, FYJ6179 in PBS, 20 hours) | bacterial killing by colistin of the ΔbioC mutant ([3]; colistin 8 μg/ml, mcr-1–expressing A. baumannii ΔbioC (FYJ6181)) | bacterial killing by colistin of the ΔbioC mutant [4] | effect on the ability of AbBioC to initiate biotin synthesis ([6]; DTB/biotin bioassay, in vitro reconstituted system) | ability of free SIN to diminish bacterial viability [7] | inactivation of BcBioC enzyme [8] |
| --- | --- | --- | --- | --- | --- | --- | --- | --- | --- | --- | --- | --- | --- | --- |
| – | – | – | – | colistin | 8.0 µg/mL | 4.0 µg/mL | 0.5 µg/mL | 32 µg/mL | neither MAC13772 inhibitor (4 μg/ml) nor colistin (8 μg/ml) lysed bacterial cells | resensitize; also recorded: vulnerability | fails to render the K. pneumoniae ΔbioC mutant insusceptible | – | – | – |
| 808 ± 135 nM | around threefold | 1.180 ± 0.008 | ~370 nM | Nc1ncnc2c1ncn2[C@@H]1O[C@H](C[C@@H](N)CC[C@H](N)C(=O)O)[C@@H](O)[C@H]1O [SIN, sinefungin] | – | – | – | – | – | – | – | efficiently interferes; also recorded: effectively kills AbBioC | inability | efficiently inactivate |
| 2570 ± 750 nM | – | 0.95 ± 0.13 | – | C[S+](CC[C@H](N)C(=O)[O-])C[C@H]1O[C@@H](n2cnc3c(N)ncnc32)[C@H](O)[C@@H]1O (stereo partly drawn) [SAM, S-adenosyl-L-methionine] | – | – | – | – | – | – | – | – | – | – |
